Experiment [1] addresses Bromodomain-containing protein 9 (Homo sapiens) (UniProt Q9H8M2). Description: Binding affinity to human N-terminal His-tagged BRD9 assessed as change in melting temperature at 10 uM by SYPRO orange dye-based fluorescence assay. In outline: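 Thermal shift with His-tagged human bromodomain at 2 μM final in 10 mM HEPES pH 7.5, 500 mM NaCl. Compound at 10 μM final with 0.1% DMSO; SYPRO Orange at 1:1000. Equilibrated 3 min at 25 °C, then heated from 25 to 95 °C at 1 °C/min. Melting temperature shift taken from fluorescence; at least duplicate.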

Experiment [2] addresses ATPase family AAA domain-containing protein 2 (Homo sapiens) (UniProt Q6PL18). Description: Binding affinity to human partial length ATAD2A (Q981 to R1108 residues) expressed in bacterial expression system at 1 uM by BROMOscan assay. In outline: (§1)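 BROMOscan bromodomain cross-screen run by an outside service, compound at 1 µM against 32 recombinant bromodomains. Binding given as percent of control.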

Experiment [3] concerns the target Bromodomain-containing protein 1 (Homo sapiens) (UniProt O95696). Description: Binding affinity to human partial length BRD1 (E556 to A688 residues) expressed in bacterial expression system at 1 uM by BROMOscan assay. In outline: as §1
Experiment [4] addresses E3 ubiquitin-protein ligase TRIM33 (Homo sapiens) (UniProt Q9UPN9). Description: Binding affinity to human partial length TRIM33 (D882 to A1087 residues) expressed in bacterial expression system at 1 uM by BROMOscan assay. In outline:
as §1

The target in experiment [5] is Activin receptor type-1-like (Homo sapiens) (UniProt P37023). Description: Inhibition of recombinant human ALK1 (142 to end residues) at 10 uM using casein as substrate measured after 40 mins in presence of [gamma33P]ATP by scintillation counting method.
Experiment [6] addresses Calcium/calmodulin-dependent protein kinase type 1B (Homo sapiens) (UniProt Q6P2M8). Kind of experiment: Inhibition of recombinant full-length human CaMK1beta at 10 uM using calmodulin as substrate measured after 40 mins in presence of [gamma33P]ATP by scintillation counting method.
Experiment [7] addresses Casein kinase I (Homo sapiens) (UniProt Q9HCP0+P78368+P48730+P49674+P48729). Description: Inhibition of CK1 (unknown origin) at 10 uM. The experiment is classed as protein assay. In outline:
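Kinase panel of 422 kinases screened by Eurofins KinaseProfiler at a single test-compound concentration of 10 µM.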

Experiment [8] addresses Myotonin-protein kinase (Homo sapiens) (UniProt Q09013). Kind of experiment: Inhibition of recombinant human DMPK (1 to 549 residues) at 10 uM using KKSRGDYMTMQIG as substrate measured after 40 mins in presence of [gamma33P]ATP by scintillation counting method.
For experiment [9], the target named is Fibroblast growth factor receptor 3 (Homo sapiens) (UniProt P22607). Kind of experiment: Inhibition of recombinant human FGFR3 (447 to 761 residues) at 10 uM using poly(Glu, Tyr) 4:1 as substrate measured after 40 mins in presence of [gamma33P]ATP by scintillation counting method.
The target of experiment [10] is Serine/threonine-protein kinase Nek11 (Homo sapiens) (UniProt Q8NG66). Description: Inhibition of recombinant full-length human NEK11 at 10 uM using myelin basic protein as substrate measured after 40 mins in presence of [gamma33P]ATP by scintillation counting method.
For experiment [11], the target named is Platelet-derived growth factor receptor beta (Homo sapiens) (UniProt P09619). Description: Inhibition of recombinant human PDGFRbeta (557 to end residues) at 10 uM using poly(Glu, Tyr) 4:1 as substrate measured after 40 mins in presence of [gamma33P]ATP by scintillation counting method.
The species entered for experiment [12] is Homo sapiens. Description: Inhibition of recombinant human Plk4 S34T mutant (1 to 273 residues) at 10 uM using casein as substrate measured after 40 mins in presence of [gamma33P]ATP by scintillation counting method.
In experiment [13] the test system is Ribosomal protein S6 kinase alpha-1 (Rattus norvegicus), Q63531 [S637N,G697A]. Description: Inhibition of recombinant full-length rat Rsk1 S637N/G697A mutant at 10 uM using KKKNRTLSVA as substrate measured after 40 mins in presence of [gamma33P]ATP by scintillation counting method.
For experiment [14], the species on record is Homo sapiens. Description: Inhibition of human activated Tec F514V mutant (174 to end residues) using EFPIYDFLPAKKK as substrate measured after 40 mins in presence of [gamma33P]ATP by scintillation counting method.
The target in experiment [15] is Wee1-like protein kinase (Homo sapiens) (UniProt P30291). Kind of experiment: Inhibition of human Wee1 (214 to end residues) using LSNLYHQGKFLQTFCGSPLYRRR as substrate measured after 40 mins in presence of [gamma33P]ATP by scintillation counting method.
For experiment [16], the target named is DNA-dependent protein kinase catalytic subunit (Homo sapiens) (UniProt P78527). Description: Inhibition of recombinant full-length human DNA-PK at 10 uM using GST-cMyc-p53 as substrate measured after 40 mins by fluorescence assay.
Experiment [17] relates to PI3-kinase p110-alpha/p85-alpha (Homo sapiens), P27986+P42336 [E542K]. Kind of experiment: Inhibition of recombinant full-length human PI3K p110alpha/p85alpha E542K mutant at 10 uM using phosphatidylinositol-4, 5-bisphosphate as substrate measured after 40 mins by fluorescence assay. Type of experiment: protein-complex assay.
The target of experiment [18] is Phosphatidylinositol 3-kinase C2 domain-containing subunit gamma (Homo sapiens) (UniProt O75747). Description: Inhibition of recombinant human PI3KC2gamma (468 to 1203 residues) at 10 uM using phosphatidylinositol as substrate measured after 40 mins by HTRF assay. In general terms: Time-resolved FRET reads energy transfer from a long-lived donor to a nearby acceptor.

The source made the active and inactive calls. The rule behind the calls is not given here.

Wee1-like protein kinase (Homo sapiens), sequence (P30291 whole entry, looked up): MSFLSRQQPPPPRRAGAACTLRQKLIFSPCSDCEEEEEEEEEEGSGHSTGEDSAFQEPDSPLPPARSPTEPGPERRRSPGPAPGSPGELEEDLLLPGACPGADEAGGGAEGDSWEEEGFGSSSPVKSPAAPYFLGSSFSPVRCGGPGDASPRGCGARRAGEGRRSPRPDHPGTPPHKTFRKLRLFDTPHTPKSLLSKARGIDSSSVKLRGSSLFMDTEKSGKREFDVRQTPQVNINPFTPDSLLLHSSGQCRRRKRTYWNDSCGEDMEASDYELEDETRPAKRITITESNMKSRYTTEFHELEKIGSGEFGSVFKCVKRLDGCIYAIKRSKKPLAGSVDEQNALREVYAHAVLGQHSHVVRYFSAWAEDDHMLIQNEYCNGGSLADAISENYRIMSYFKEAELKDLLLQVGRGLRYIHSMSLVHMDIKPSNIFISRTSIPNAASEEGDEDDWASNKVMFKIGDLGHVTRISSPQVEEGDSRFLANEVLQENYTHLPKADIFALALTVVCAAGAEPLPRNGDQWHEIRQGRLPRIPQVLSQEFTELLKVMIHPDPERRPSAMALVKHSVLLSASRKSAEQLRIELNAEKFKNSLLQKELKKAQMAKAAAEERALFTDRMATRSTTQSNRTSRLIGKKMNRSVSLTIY
E3 ubiquitin-protein ligase TRIM33 (Homo sapiens), sequence (Q9UPN9 whole entry, the tested form may be a part): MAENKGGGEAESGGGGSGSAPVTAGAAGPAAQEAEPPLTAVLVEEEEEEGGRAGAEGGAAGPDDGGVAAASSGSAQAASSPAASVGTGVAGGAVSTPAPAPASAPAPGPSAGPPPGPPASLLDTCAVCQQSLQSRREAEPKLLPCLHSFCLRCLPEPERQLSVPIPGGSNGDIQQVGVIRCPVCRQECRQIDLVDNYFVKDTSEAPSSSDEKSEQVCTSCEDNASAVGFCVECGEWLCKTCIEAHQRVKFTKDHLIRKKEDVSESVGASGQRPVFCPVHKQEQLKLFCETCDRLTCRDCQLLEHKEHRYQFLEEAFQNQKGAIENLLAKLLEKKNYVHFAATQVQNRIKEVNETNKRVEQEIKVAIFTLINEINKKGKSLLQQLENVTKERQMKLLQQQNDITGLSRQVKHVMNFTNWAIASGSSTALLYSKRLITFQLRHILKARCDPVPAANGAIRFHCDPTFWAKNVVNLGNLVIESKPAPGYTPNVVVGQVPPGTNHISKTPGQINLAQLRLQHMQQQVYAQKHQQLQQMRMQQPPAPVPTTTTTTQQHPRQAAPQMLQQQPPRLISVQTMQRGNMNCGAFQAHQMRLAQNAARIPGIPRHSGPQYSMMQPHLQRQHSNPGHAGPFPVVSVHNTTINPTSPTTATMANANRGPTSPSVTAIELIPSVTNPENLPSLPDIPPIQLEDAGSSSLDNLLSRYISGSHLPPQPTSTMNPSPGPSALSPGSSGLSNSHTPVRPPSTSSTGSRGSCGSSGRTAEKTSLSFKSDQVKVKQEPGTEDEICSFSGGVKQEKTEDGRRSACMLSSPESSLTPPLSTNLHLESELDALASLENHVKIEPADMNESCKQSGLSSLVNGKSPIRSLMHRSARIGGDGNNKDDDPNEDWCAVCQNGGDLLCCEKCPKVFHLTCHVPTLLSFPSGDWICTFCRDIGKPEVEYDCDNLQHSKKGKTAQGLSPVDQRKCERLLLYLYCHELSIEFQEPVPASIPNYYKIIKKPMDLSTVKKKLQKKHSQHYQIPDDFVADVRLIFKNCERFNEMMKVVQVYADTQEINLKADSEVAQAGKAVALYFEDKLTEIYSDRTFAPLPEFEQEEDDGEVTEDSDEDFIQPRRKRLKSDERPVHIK
Serine/threonine-protein kinase Nek11 (Homo sapiens), sequence (Q8NG66 whole entry): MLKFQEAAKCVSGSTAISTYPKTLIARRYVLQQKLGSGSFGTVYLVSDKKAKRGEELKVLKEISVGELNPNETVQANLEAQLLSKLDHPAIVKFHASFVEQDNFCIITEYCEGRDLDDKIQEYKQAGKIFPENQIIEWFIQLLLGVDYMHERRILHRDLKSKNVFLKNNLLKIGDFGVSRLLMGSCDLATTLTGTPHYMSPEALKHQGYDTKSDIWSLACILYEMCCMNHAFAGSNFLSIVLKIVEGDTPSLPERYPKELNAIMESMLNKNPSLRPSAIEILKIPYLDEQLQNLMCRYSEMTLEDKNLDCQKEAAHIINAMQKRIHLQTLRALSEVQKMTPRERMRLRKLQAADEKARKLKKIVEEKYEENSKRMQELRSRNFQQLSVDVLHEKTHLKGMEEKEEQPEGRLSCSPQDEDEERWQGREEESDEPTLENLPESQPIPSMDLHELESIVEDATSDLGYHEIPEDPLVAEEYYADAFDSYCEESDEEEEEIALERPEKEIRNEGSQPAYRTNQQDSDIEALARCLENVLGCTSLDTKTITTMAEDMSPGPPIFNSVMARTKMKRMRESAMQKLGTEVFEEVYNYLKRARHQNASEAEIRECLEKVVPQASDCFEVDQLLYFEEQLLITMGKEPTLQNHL
Bromodomain-containing protein 1 (Homo sapiens), sequence (O95696 whole entry, the tested form may be a part): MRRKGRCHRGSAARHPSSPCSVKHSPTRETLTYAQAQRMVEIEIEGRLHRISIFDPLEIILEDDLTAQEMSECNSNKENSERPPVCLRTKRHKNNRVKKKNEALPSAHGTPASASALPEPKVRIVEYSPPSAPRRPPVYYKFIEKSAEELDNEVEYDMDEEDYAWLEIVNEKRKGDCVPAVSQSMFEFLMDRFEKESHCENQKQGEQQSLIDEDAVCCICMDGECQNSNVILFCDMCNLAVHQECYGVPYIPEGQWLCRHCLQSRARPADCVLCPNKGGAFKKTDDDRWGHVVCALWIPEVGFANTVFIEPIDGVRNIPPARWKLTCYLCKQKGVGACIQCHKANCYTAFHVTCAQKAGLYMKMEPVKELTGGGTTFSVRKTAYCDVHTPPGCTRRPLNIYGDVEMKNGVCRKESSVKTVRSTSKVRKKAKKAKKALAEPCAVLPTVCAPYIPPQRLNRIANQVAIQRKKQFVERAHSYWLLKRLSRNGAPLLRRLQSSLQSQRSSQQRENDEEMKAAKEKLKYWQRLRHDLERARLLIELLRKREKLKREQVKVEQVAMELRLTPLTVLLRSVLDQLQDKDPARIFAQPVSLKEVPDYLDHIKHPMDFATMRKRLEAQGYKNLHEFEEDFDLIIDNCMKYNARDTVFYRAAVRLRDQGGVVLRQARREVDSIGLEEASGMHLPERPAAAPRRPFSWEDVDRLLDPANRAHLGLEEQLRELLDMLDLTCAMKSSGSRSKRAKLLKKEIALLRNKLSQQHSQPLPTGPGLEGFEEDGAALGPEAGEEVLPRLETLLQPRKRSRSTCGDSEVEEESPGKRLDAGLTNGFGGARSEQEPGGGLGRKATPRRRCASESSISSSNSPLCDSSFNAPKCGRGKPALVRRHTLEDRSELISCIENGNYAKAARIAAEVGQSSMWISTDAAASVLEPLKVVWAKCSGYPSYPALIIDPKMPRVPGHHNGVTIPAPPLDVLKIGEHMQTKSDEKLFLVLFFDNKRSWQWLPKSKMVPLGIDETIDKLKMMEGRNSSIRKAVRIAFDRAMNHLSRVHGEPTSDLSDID
Phosphatidylinositol 3-kinase C2 domain-containing subunit gamma (Homo sapiens), sequence (O75747 whole entry, the tested form may be a part): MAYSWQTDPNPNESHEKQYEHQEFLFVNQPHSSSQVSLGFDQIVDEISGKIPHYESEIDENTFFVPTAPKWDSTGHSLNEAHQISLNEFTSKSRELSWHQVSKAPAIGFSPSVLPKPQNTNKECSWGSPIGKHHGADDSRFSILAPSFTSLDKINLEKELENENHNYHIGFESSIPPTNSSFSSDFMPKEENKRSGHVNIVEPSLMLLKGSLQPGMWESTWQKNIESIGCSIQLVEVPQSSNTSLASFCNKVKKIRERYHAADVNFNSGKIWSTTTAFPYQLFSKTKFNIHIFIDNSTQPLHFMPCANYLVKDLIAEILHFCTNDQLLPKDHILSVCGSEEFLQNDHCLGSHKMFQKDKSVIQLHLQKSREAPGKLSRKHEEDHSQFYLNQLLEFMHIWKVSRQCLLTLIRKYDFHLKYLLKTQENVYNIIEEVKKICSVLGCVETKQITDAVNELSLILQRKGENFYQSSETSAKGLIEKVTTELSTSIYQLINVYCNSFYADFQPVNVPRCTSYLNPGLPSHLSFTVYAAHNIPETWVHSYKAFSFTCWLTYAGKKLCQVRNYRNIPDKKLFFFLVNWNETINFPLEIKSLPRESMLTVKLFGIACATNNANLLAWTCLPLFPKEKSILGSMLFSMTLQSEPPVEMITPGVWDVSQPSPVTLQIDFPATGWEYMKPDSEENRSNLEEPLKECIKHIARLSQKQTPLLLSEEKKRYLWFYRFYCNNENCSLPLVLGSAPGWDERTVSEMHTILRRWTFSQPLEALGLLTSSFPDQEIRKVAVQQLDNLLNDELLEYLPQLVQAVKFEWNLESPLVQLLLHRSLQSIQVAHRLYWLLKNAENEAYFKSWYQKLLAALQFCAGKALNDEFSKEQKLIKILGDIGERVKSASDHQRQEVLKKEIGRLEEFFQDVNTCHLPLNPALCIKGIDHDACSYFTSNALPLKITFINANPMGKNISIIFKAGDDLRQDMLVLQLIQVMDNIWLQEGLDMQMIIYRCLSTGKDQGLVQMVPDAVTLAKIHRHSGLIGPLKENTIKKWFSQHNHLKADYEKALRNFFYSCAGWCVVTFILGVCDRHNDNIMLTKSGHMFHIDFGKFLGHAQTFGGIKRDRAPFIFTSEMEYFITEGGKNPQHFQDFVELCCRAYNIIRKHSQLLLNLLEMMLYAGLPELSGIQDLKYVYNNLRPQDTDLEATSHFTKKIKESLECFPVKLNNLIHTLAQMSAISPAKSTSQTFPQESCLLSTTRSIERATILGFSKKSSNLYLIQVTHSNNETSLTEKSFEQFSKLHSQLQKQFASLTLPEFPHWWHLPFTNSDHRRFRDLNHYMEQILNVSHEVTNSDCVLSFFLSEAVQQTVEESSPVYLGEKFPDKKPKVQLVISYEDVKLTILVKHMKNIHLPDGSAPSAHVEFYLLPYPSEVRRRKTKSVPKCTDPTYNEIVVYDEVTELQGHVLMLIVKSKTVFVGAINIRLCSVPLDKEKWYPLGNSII

The term ΔTm denotes the change in melting temperature against a reference sample. For `CN1C[C@H](Nc2nc3cc[nH]c3c(=O)n2C)C[C@H](c2ccc3c(c2)OCCO3)C1`, the ΔTm in experiment [1] was found to be 2.1 °C. Besides, the result in experiment [2], in [3] and in experiment [4] was inactive. The inhibition result in experiment [5], in [6], in experiment [7], in experiment [8], in experiment [9] and in experiment [10] was “inactive” each time. In addition, the inhibition entry (in experiment [11]; in the experiment filed under Homo sapiens [12]; in [13]; in the experiment filed under Homo sapiens [14]; in experiment [15]; in experiment [16]) was “inactive” each time. The inhibition entry in experiment [17] and in [18] was “inactive” throughout.

(Values after ChEMBL document CHEMBL4350961, “Discovery of Pyrrolo[3,2- d]pyrimidin-4-one Derivatives as a New Class of Potent and Cell-Active Inhibitors of P300/CBP-Associated Factor Bromodomain” (J Med Chem, 2019).)
